According to BindingDB's records for doi:10.1016/j.ejmech.2019.111920 (Jagiellonian University Medical College, 2020):

Target: T1, Sodium- and chloride-dependent GABA transporter 2 (Mus musculus, UniProt P31649)
T1 sequence (P31649 whole entry): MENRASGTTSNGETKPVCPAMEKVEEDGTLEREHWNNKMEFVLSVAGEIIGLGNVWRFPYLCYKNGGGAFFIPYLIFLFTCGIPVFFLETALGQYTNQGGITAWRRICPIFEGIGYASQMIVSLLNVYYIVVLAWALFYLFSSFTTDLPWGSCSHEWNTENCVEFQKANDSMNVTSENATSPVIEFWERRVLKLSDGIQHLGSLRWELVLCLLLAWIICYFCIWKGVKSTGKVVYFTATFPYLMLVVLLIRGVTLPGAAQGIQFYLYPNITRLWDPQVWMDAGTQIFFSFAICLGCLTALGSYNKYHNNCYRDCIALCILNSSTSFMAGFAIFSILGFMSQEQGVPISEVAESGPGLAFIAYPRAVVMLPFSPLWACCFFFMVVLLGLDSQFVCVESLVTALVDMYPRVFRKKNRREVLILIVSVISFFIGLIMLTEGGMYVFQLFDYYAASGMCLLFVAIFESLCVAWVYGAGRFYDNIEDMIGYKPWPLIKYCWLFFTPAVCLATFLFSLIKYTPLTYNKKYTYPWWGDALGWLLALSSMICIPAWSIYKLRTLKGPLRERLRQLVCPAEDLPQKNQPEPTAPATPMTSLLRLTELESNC
Assay: Inhibition of mouse GAT2 expressed in HEK293 cell line assessed as inhibition of [3H]GABA uptake measured after 35 mins by liquid scintillation method
How it was run: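 [3H]GABA uptake assay at each mGAT subtype, with screening at 100 µM inhibitor. […] Otherwise, the remaining uptake at 100 µM is reported as a percentage. Values without SEM come from a single triplicate experiment.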

Row | IC50 | SMILES
1 | 5.5 µM | Cc1ccsc1C(=CCCN(C)C(CCN)C(=O)NCc1ccccc1)c1sccc1C (stereo unspecified)
2 | 10.4 µM | Cc1ccsc1C(=CCCN(C)C(CC(C)O)C(=O)NCc1ccccc1Cl)c1sccc1C (stereo unspecified)
3 | 24 µM | Cc1ccc(CNC(=O)C(CO)N(C)CCC=C(c2sccc2C)c2sccc2C)cc1 (stereo unspecified)
4 | 10.5 µM | Cc1ccsc1C(=CCCN(C)C(CC(C)O)C(=O)NCc1ccc(Cl)cc1)c1sccc1C (stereo unspecified)
5 | 229 µM | NCC(O)C(=O)O (stereo unspecified)
6 | 49 µM | O=C(O)C1=CCCN(CCO/N=C/c2ccccc2-c2ccc(Cl)cc2Cl)C1
7 | 9.77 µM | Cc1ccc(CNC(=O)C(CCO)N(C)CCC=C(c2sccc2C)c2sccc2C)cc1 (stereo unspecified)
8 | 4.47 µM | CC(=O)NCCC(C(=O)NCc1ccccc1Cl)N(C)CCC=C(c1sccc1C)c1sccc1C (stereo unspecified)
9 | 20.4 µM | Cc1ccsc1C(=CCCN(C)C(CCO)C(=O)NCc1ccccc1)c1sccc1C (stereo unspecified)
10 | 30.9 µM | Cc1ccsc1C(=CCCN(C)C(CO)C(=O)NCc1ccccc1)c1sccc1C (stereo unspecified)
11 | 26.3 µM | Cc1ccsc1C(=CCCN(C)C(CC(C)O)C(=O)NCc1ccc(F)cc1)c1sccc1C (stereo unspecified)
12 | 5.62 µM | Cc1ccsc1C(=CCCN(C)C(CCO)C(=O)NCc1ccc(F)cc1)c1sccc1C (stereo unspecified)
13 | 7.76 µM | Cc1ccc(CNC(=O)C(CCN)N(C)CCC=C(c2sccc2C)c2sccc2C)cc1 (stereo unspecified)
14 | 22.4 µM | Cc1ccsc1C(=CCCN(C)C(CO)C(=O)NCc1ccc(F)cc1)c1sccc1C (stereo unspecified)
15 | 10.5 µM | Cc1ccsc1C(=CCCN(C)C(CCO)C(=O)NCc1ccccc1Cl)c1sccc1C (stereo unspecified)
16 | 10 µM | Cc1ccsc1C(=CCCN(C)C(CCO)C(=O)NCc1ccc(F)cc1F)c1sccc1C (stereo unspecified)
17 | 17 µM | Cc1ccc(CNC(=O)C(CC(C)O)N(C)CCC=C(c2sccc2C)c2sccc2C)cc1 (stereo unspecified)
18 | 631 µM | O=C(O)C1=CCCN(CCON=C(c2ccccc2)c2ccccc2)C1
19 | 8.91 µM | Cc1ccsc1C(=CCCN(C)C(CC(C)O)C(=O)NCc1ccccc1)c1sccc1C (stereo unspecified)
20 | 15.8 µM | Cc1ccsc1C(=CCCN(C)C(CO)C(=O)NCc1ccc(Cl)cc1)c1sccc1C (stereo unspecified)
21 | 25.7 µM | Cc1ccsc1C(=CCCN(C)C1CCc2onc(O)c2C1)c1sccc1C (stereo unspecified)
